ChEMBL document CHEMBL1156264, “Synthesis and structure-activity relationships of dimeric peptide antagonists of the human immunoglobulin G-human neonatal Fc receptor (IgG-FcRn) interaction” (J Med Chem, 2010)
Numbered stars: 1 amine (or outer) side, 2 acyl side, 3 side chain; on linkers, the order of the positions; unused ones are H or OH. Bridge positions count the residues as written; N and C are the ends. Square brackets hold non-standard residues; d marks the D form. Peptide text beside a SMILES is read from it. Phe(4-guanidino) = N=C(N)Nc1ccc(C[C@H](N)C(=O)O)cc1; X1 = O=C(C(=O)[*:2])[C@H](Cc1ccc(O)cc1)N[*:1]; NHCH2CH2N(Me)CH2CO = CN(CCN[*:1])CC(=O)[*:2]; NMeL = CN[C@@H](CC(C)C)C(=O)O; Pen = CC(C)(S)[C@H](N)C(=O)O; Sar = CNCC(=O)O

Key:
[1] = target: T1, IgG receptor FcRn large subunit p51 (Homo sapiens, UniProt P55899); test: Inhibition of IgG binding to soluble human FcRn after 2 hrs by competition ELISA
[2] = target: T1, IgG receptor FcRn large subunit p51; test: Binding affinity to soluble human FcRn at pH 7.4 by surface plasmon resonance assay
Outline: (§1)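 shFcRn was amine-coupled to a CM5 dextran chip, and peptide dilutions were run at pH 6 or pH 7.4 on a Biacore 3000 or T100. The equilibrium response was plotted against concentration and fitted to a steady-state affinity model to give Kd.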

[3] = target: T1, IgG receptor FcRn large subunit p51; test: Binding affinity to soluble human FcRn at pH 6 by surface plasmon resonance assay
Outline: as §1

[4] = target: T1, IgG receptor FcRn large subunit p51; test: Ratio of RF-Pen-TGHFG-Sar-NMeLeu-YPC IC50 to compound IC50 for soluble human FcRn

T1 sequence (P55899 whole entry): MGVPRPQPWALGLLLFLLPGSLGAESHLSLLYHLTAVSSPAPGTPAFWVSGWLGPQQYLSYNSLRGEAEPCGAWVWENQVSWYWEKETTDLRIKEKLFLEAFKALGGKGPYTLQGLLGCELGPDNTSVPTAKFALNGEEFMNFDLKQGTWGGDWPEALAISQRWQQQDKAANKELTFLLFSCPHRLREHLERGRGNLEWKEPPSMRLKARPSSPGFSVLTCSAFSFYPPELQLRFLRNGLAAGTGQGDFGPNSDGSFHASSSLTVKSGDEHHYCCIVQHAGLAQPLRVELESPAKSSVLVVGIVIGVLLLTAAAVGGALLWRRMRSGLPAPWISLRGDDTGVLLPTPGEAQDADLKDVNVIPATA

SMILES | IC50 [1] [nM] | Kd [2] [nM] | Kd [3] [nM] | Ratio IC50 [4]
CC(=O)N[C@@H](CCC(N)=O)C(=O)N[C@@H](CCCNC(=N)N)C(=O)N[C@@H](Cc1ccccc1)C(=O)N[C@H]1CSSC[C@@H](C(=O)N[C@@H](CC(N)=O)C(=O)NCC(=O)N2CCC[C@H]2C(N)=O)NC(=O)[C@@H]2CCCN2C(=O)C(=O)[C@H](Cc2ccc(O)cc2)NC(=O)[C@H](CC(C)C)NC(=O)CNC(=O)CNC(=O)[C@H](Cc2ccccc2)NC(=O)[C@H](Cc2cnc[nH]2)NC(=O)CNC(=O)[C@H]([C@@H](C)O)NC1=O | 40000 | 37000 | 5300 | 
CC(=O)N[C@@H](CCCNC(=N)N)C(=O)N[C@@H](Cc1ccccc1)C(=O)N[C@@H]1C(=O)N[C@@H]([C@@H](C)O)C(=O)NCC(=O)N[C@@H](Cc2c[nH]cn2)C(=O)N[C@@H](Cc2ccccc2)C(=O)NCC(=O)N(C)CC(=O)N(C)[C@@H](CC(C)C)C(=O)N[C@@H](Cc2ccc(O)cc2)C(=O)C(=O)N2CCC[C@H]2C(=O)N[C@H](C(N)=O)CSSC1(C)C | 520 | 170 | 31 | 
CC(=O)N[C@@H](CCCNC(=N)N)C(=O)N[C@@H](Cc1ccccc1)C(=O)N[C@H]1CSSC[C@@H](C(N)=O)NC(=O)[C@@H]2CCCN2C(=O)C(=O)[C@H](Cc2ccc(O)cc2)NC(=O)[C@H](CC(C)C)NC(=O)CNC(=O)CNC(=O)[C@H](Cc2ccccc2)NC(=O)[C@H](Cc2cnc[nH]2)NC(=O)CNC(=O)[C@H]([C@@H](C)O)NC1=O | 37000 |  | 5900 | 
CC(=O)N[C@@H](CCCNC(=N)N)C(=O)N[C@@H](Cc1ccccc1)C(=O)N[C@@H]1C(=O)N[C@@H]([C@@H](C)O)C(=O)NCC(=O)N[C@@H](Cc2ccc(NC(=N)N)cc2)C(=O)NCC(=O)N(C)CC(=O)N(C)[C@@H](CC(C)C)C(=O)N[C@@H](Cc2ccc(O)cc2)C(=O)C(=O)N2CCC[C@H]2C(=O)N[C@H](C(N)=O)CSSC1(C)C (Ac-RF[Pen]TG[Phe(4-guanidino)]G[Sar][NMeL][X1]PC-NH2; disulfide 3-12) | 1000 | 74 | 62 | 
CC(C)C[C@H]1C(=O)N[C@@H](Cc2ccc(O)cc2)C(=O)C(=O)N2CCC[C@H]2C(=O)N[C@H](C(N)=O)CSSC(C)(C)[C@H](NC(=O)[C@H](Cc2ccccc2)NC(=O)[C@H](CCCNC(=N)N)NC(=O)CN(C)CCNC(=O)CNC(=O)[C@@H]2CSSC(C)(C)[C@H](NC(=O)[C@H](Cc3ccccc3)NC(=O)[C@@H](N)CCCNC(=N)N)C(=O)N[C@@H]([C@@H](C)O)C(=O)NCC(=O)N[C@@H](Cc3c[nH]cn3)C(=O)N[C@@H](Cc3ccccc3)C(=O)NCC(=O)N(C)CC(=O)N(C)[C@@H](CC(C)C)C(=O)N[C@@H](Cc3ccc(O)cc3)C(=O)C(=O)N3CCC[C@H]3C(=O)N2)C(=O)N[C@@H]([C@@H](C)O)C(=O)NCC(=O)N[C@@H](Cc2c[nH]cn2)C(=O)N[C@@H](Cc2ccccc2)C(=O)NCC(=O)N(C)CC(=O)N1C (H-RF[Pen]TGHFG[Sar][NMeL][X1]PCG[NHCH2CH2N(Me)CH2CO]RF[Pen]TGHFG[Sar][NMeL][X1]PC-NH2; disulfide 3-13, 18-28) |  |  |  | 130
CC(C)C[C@H]1C(=O)N[C@@H](Cc2ccc(O)cc2)C(=O)C(=O)N2CCC[C@H]2C(=O)N[C@H](C(N)=O)CSSC(C)(C)[C@H](NC(=O)[C@H](Cc2ccccc2)NC(=O)[C@H](CCCNC(=N)N)NC(=O)CC[C@H](C)C(=O)N[C@@H](CCCNC(=N)N)C(=O)N[C@@H](Cc2ccccc2)C(=O)N[C@@H]2C(=O)N[C@@H]([C@@H](C)O)C(=O)NCC(=O)N[C@@H](Cc3c[nH]cn3)C(=O)N[C@@H](Cc3ccccc3)C(=O)NCC(=O)N(C)CC(=O)N(C)[C@@H](CC(C)C)C(=O)N[C@@H](Cc3ccc(O)cc3)C(=O)C(=O)N3CCC[C@H]3C(=O)N[C@H](C(N)=O)CSSC2(C)C)C(=O)N[C@@H]([C@@H](C)O)C(=O)NCC(=O)N[C@@H](Cc2c[nH]cn2)C(=O)N[C@@H](Cc2ccccc2)C(=O)NCC(=O)N(C)CC(=O)N1C | 5.6 |  |  | 90
CC(=O)N[C@@H](CCCNC(=N)N)C(=O)N[C@@H](Cc1ccccc1)C(=O)N[C@@H]1C(=O)N(C)[C@@H](C)C(=O)NCC(=O)N[C@@H](Cc2cnc[nH]2)C(=O)N[C@@H](Cc2ccccc2)C(=O)N[C@H]2CCCN(CC(=O)N(C)[C@@H](CC(C)C)C(=O)N[C@@H](Cc3ccc(O)cc3)C(=O)C(=O)N3CCC[C@H]3C(=O)N[C@H](C(N)=O)CSSC1(C)C)C2=O | 1100 | 950 | 150 | 
CC(C)C[C@H]1C(=O)N[C@@H](Cc2ccc(O)cc2)C(=O)C(=O)N2CCC[C@H]2C(=O)N[C@H](C(N)=O)CSSC(C)(C)[C@H](NC(=O)[C@H](Cc2ccccc2)NC(=O)[C@H](CCCNC(=N)N)NC(=O)C[C@H](C)C(=O)N[C@@H](CCCNC(=N)N)C(=O)N[C@@H](Cc2ccccc2)C(=O)N[C@@H]2C(=O)N[C@@H]([C@@H](C)O)C(=O)NCC(=O)N[C@@H](Cc3c[nH]cn3)C(=O)N[C@@H](Cc3ccccc3)C(=O)NCC(=O)N(C)CC(=O)N(C)[C@@H](CC(C)C)C(=O)N[C@@H](Cc3ccc(O)cc3)C(=O)C(=O)N3CCC[C@H]3C(=O)N[C@H](C(N)=O)CSSC2(C)C)C(=O)N[C@@H]([C@@H](C)O)C(=O)NCC(=O)N[C@@H](Cc2c[nH]cn2)C(=O)N[C@@H](Cc2ccccc2)C(=O)NCC(=O)N(C)CC(=O)N1C | 4.6 |  |  | 110
CC(=O)N[C@@H](CCCNC(=N)N)C(=O)N[C@@H](Cc1ccccc1)C(=O)N[C@H]1CC(=O)NCCCC[C@@H](C(N)=O)NC(=O)[C@@H]2CCCN2C(=O)C(=O)[C@H](Cc2ccc(O)cc2)NC(=O)[C@H](CC(C)C)N(C)C(=O)CN(C)C(=O)CNC(=O)[C@@H](Cc2ccccc2)NC(=O)[C@H](Cc2c[nH]cn2)NC(=O)CNC(=O)[C@H]([C@@H](C)O)NC1=O | 1900 | 930 | 140 | 
CC(C)C[C@H]1C(=O)N[C@@H](Cc2ccc(O)cc2)C(=O)C(=O)N2CCC[C@H]2C(=O)N[C@H](C(N)=O)CSSC(C)(C)[C@H](NC(=O)[C@H](Cc2ccccc2)NC(=O)[C@H](CCCNC(=N)N)NC(=O)CC(C)(C)CC(=O)N[C@@H](CCCNC(=N)N)C(=O)N[C@@H](Cc2ccccc2)C(=O)N[C@@H]2C(=O)N[C@@H]([C@@H](C)O)C(=O)NCC(=O)N[C@@H](Cc3c[nH]cn3)C(=O)N[C@@H](Cc3ccccc3)C(=O)NCC(=O)N(C)CC(=O)N(C)[C@@H](CC(C)C)C(=O)N[C@@H](Cc3ccc(O)cc3)C(=O)C(=O)N3CCC[C@H]3C(=O)N[C@H](C(N)=O)CSSC2(C)C)C(=O)N[C@@H]([C@@H](C)O)C(=O)NCC(=O)N[C@@H](Cc2c[nH]cn2)C(=O)N[C@@H](Cc2ccccc2)C(=O)NCC(=O)N(C)CC(=O)N1C |  |  |  | 100
CC(C)C[C@H]1C(=O)N[C@@H](Cc2ccc(O)cc2)C(=O)C(=O)N2CCC[C@H]2C(=O)N[C@H](C(N)=O)CSSC(C)(C)[C@H](NC(=O)[C@H](Cc2ccccc2)NC(=O)[C@H](CCCNC(=N)N)NCCNC(=O)CCC(=O)N[C@@H](CCCNC(=N)N)C(=O)N[C@@H](Cc2ccccc2)C(=O)N[C@@H]2C(=O)N[C@@H]([C@@H](C)O)C(=O)NCC(=O)N[C@@H](Cc3c[nH]cn3)C(=O)N[C@@H](Cc3ccccc3)C(=O)NCC(=O)N(C)CC(=O)N(C)[C@@H](CC(C)C)C(=O)N[C@@H](Cc3ccc(O)cc3)C(=O)C(=O)N3CCC[C@H]3C(=O)N[C@H](C(N)=O)CSSC2(C)C)C(=O)N[C@@H]([C@@H](C)O)C(=O)NCC(=O)N[C@@H](Cc2c[nH]cn2)C(=O)N[C@@H](Cc2ccccc2)C(=O)NCC(=O)N(C)CC(=O)N1C | 1.6 |  |  | 330
CC(C)C[C@H]1C(=O)N[C@@H](Cc2ccc(O)cc2)C(=O)C(=O)N2CCC[C@H]2C(=O)N[C@H](C(N)=O)CSSC(C)(C)[C@H](NC(=O)[C@H](Cc2ccccc2)NC(=O)[C@H](CCCNC(=N)N)NC(=O)CCC(=O)N(C)CCN(C)C(=O)CCC(=O)N[C@@H](CCCNC(=N)N)C(=O)N[C@@H](Cc2ccccc2)C(=O)N[C@@H]2C(=O)N[C@@H]([C@@H](C)O)C(=O)NCC(=O)N[C@@H](Cc3c[nH]cn3)C(=O)N[C@@H](Cc3ccccc3)C(=O)NCC(=O)N(C)CC(=O)N(C)[C@@H](CC(C)C)C(=O)N[C@@H](Cc3ccc(O)cc3)C(=O)C(=O)N3CCC[C@H]3C(=O)N[C@H](C(N)=O)CSSC2(C)C)C(=O)N[C@@H]([C@@H](C)O)C(=O)NCC(=O)N[C@@H](Cc2c[nH]cn2)C(=O)N[C@@H](Cc2ccccc2)C(=O)NCC(=O)N(C)CC(=O)N1C | 5.2 |  |  | 100
CC(C)C[C@H]1C(=O)N[C@@H](Cc2ccc(O)cc2)C(=O)C(=O)N2CCC[C@H]2C(=O)N[C@H](C(N)=O)CSSC(C)(C)[C@H](NC(=O)[C@H](Cc2ccccc2)NC(=O)[C@H](CCCNC(=N)N)NC(=O)CCNC(=O)CCNC(=O)CCNC(=O)CN(C)CCNC(=O)CCC(=O)N[C@@H](CCCNC(=N)N)C(=O)N[C@@H](Cc2ccccc2)C(=O)N[C@@H]2C(=O)N[C@@H]([C@@H](C)O)C(=O)NCC(=O)N[C@@H](Cc3c[nH]cn3)C(=O)N[C@@H](Cc3ccccc3)C(=O)NCC(=O)N(C)CC(=O)N(C)[C@@H](CC(C)C)C(=O)N[C@@H](Cc3ccc(O)cc3)C(=O)C(=O)N3CCC[C@H]3C(=O)N[C@H](C(N)=O)CSSC2(C)C)C(=O)N[C@@H]([C@@H](C)O)C(=O)NCC(=O)N[C@@H](Cc2c[nH]cn2)C(=O)N[C@@H](Cc2ccccc2)C(=O)NCC(=O)N(C)CC(=O)N1C |  |  |  | 220
CC(=O)N[C@@H](CCCNC(=N)N)C(=O)N[C@@H](Cc1ccccc1)C(=O)N[C@@H]1C(=O)N[C@@H]([C@@H](C)O)C(=O)NCC(=O)N[C@@H](Cc2cnc[nH]2)C(=O)N[C@@H](Cc2ccccc2)C(=O)N[C@H]2CCCN(CC(=O)N(C)[C@@H](CC(C)C)C(=O)N[C@@H](Cc3ccc(O)cc3)C(=O)C(=O)N3CCC[C@H]3C(=O)N[C@H](C(N)=O)CSSC1(C)C)C2=O | 430 | 260 | 43 | 
